In brackets after ≈: the same amount, converted by molar mass. Activity calls are given as the source filed them. No cut-off for these calls is given here. Some results are limits rather than exact numbers.

Data set [1] deals with T1, Lysophosphatidic acid receptor 1 (Homo sapiens, UniProt Q92633). Put plainly: Antagonist activity at human LPA1 receptor expressed in CHO cells assessed as reduction in LPA-induced intracellular Ca2+ concentration pretreated with compound followed by LPA addition by fluorescence assay. It counts as functional, cell-based. The procedure, abridged: (§1)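 IC50s came from nonlinear regression of 5-point concentration–response curves, reported with 95% confidence intervals.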

Data set [2] addresses Lysophosphatidic acid receptor 2 (Homo sapiens, UniProt Q9HBW0). Put plainly: Inhibition of LPA2 (unknown origin). The procedure, abridged: as §1
Data set [3] deals with T2, Lysophosphatidic acid receptor 3 (Homo sapiens, UniProt Q9UBY5).
T2 sequence (Q9UBY5 whole entry): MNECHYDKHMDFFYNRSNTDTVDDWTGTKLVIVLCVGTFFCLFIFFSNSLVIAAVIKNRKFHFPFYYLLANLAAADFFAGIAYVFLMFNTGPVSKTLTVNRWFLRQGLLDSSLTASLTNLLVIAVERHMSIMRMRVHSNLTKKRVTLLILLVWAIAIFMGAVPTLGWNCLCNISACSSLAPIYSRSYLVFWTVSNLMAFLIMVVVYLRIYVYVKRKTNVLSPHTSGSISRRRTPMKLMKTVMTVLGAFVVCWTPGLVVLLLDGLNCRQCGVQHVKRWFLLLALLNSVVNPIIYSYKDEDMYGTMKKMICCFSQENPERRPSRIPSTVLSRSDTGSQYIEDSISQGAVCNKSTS
The data set is described as follows: Inhibition of LPA3 (unknown origin). A digest of the protocol: as §1

Data set [4] relates to Rattus norvegicus. The data set is described as follows: Inhibition of LPA-induced increase of intraurethral pressure in anesthetized rat at 10 mg/kg, id administered at 0 mins followed by LPA challenge at 0, 5, 15, 30 and 60 mins. It counts as functional. The conditions noted are these: Urethra. The procedure, abridged: (§2)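 Anesthetized rats received compound in 0.5% methylcellulose intraduodenally at 0 min. LPA (300 μg/kg) was given i.v. before dosing and at 5, 15, 30 and 60 min. The read-out is the maximal inhibition rate of the LPA-evoked intraurethral pressure rise.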

Data set [5] can be described thus: Solubility of the compound in buffer at pH 6.8. It counts as physicochemical.
A short description of data set [6]: Apparent permeability in human Caco2 cells. It counts as ADME, cell-based. To be noted: Caco-2.
The nature of data set [7]: Half life in human liver microsomes at 0.5 mg/ml. The format is ADME. The procedure, abridged: (§3)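 Liver microsomes were used at 0.5 mg/mL with NADPH. Half-life is reported in min.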
(In general: Liver microsomes are a subcellular fraction often used to study metabolism.)

The nature of data set [8]: Half life in rat liver microsomes at 0.5 mg/ml. It counts as ADME. The procedure, abridged: as §3
In data set [9] the test system is Rattus norvegicus. Put plainly: Reduction in intraurethral pressure in conscious rat at 1 mg/kg, po measured after 60 mins. It counts as functional, organism-based. To be noted: 30 mg/kg, in the assay text read “30 mg/kg” for “1 mg/kg”. The procedure, abridged:
(§4)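 Conscious rats were dosed orally at 0 min with no LPA stimulation. Intraurethral pressure and mean blood pressure were recorded continuously for 60 min and averaged over 10-min intervals. Comparison was against vehicle.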

The test system of data set [10] is Rattus norvegicus. Put plainly: Toxicity in conscious rat assessed as reduction in mean blood pressure at 1 mg/kg, po measured after 60 mins. It counts as organism-based. To be noted: in vivo, 1 h. A digest of the protocol:
as §4

Data set [11] has as its system Rattus norvegicus. Put plainly: Inhibition of LPA-induced increase of intraurethral pressure in anesthetized rat at 3 mg/kg, id administered at 0 mins followed by LPA challenge at 0, 5, 15, 30 and 60 mins. To be noted: Urethra. It counts as functional. A digest of the protocol: as §2
The subject of data set [12] is Rattus norvegicus. The data set is described as follows: Inhibition of LPA-induced increase of intraurethral pressure in po dosed rat administered 60 mins prior to LPA addition. It counts as functional. To be noted: Urethra. A digest of the protocol:
(§5)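 Conscious rats were dosed orally. After 60 min, LPA (300 μg/kg) was injected i.v. and intraurethral pressure was recorded under short-term anesthesia. ID50 was taken from the dose–response.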

Data set [13] has as its system Rattus norvegicus. The data set is described as follows: Inhibition of LPA-induced increase of intraurethral pressure in rat at 10 mg/kg, po administered 60 mins prior to LPA addition. The format is functional, organism-based. To be noted: Urethra. A digest of the protocol:
as §5

Data set [14] deals with Rattus norvegicus. The data set is described as follows: Inhibition of LPA-induced increase of intraurethral pressure in rat at 30 mg/kg, po administered 60 mins prior to LPA addition. It counts as functional, organism-based. To be noted: Urethra. A digest of the protocol:
as §5

In data set [15] the test system is Rattus norvegicus. Put plainly: In vivo antagonist activity at LPA1 receptor in conscious rat assessed as decrease in intraurethral pressure at 30 mg/kg, po. The format is functional, organism-based. The procedure, abridged:
as §4

Data set [16] deals with Rattus norvegicus. Put plainly: Toxicity in conscious rat assessed as reduction in mean blood pressure at 30 mg/kg, po. It counts as organism-based. The conditions noted are these: in vivo. The procedure, abridged:
as §4

A short description of data set [17]: Total clearance in rat at 3 mg/kg, iv. The format is ADME, organism-based. To be noted: in vivo.
Data set [18] can be described thus: Half life in rat at 3 mg/kg, iv. The conditions noted are these: in vivo. It counts as ADME, organism-based.
Data set [19] deals with T1, Lysophosphatidic acid receptor 1. The data set is described as follows: Antagonist activity at human LPA1 receptor expressed in CHO cells assessed as reduction in LPA-induced intracellular Ca2+ concentration at 1 uM pretreated with compound followed by LPA addition by fluorescence assay. It counts as functional, cell-based.

T1 sequence (Q92633 whole entry): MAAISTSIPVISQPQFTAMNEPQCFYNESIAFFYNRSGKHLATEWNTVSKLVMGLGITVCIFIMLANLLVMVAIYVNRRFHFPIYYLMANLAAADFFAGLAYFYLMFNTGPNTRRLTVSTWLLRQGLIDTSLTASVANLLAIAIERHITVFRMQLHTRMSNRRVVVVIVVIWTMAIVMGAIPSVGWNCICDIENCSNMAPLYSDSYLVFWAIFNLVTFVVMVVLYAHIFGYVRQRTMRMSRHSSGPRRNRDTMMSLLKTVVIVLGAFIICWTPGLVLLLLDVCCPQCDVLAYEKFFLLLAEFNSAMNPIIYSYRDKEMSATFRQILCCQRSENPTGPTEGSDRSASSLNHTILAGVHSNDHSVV
Sequence of Lysophosphatidic acid receptor 2 (Q9HBW0 whole entry): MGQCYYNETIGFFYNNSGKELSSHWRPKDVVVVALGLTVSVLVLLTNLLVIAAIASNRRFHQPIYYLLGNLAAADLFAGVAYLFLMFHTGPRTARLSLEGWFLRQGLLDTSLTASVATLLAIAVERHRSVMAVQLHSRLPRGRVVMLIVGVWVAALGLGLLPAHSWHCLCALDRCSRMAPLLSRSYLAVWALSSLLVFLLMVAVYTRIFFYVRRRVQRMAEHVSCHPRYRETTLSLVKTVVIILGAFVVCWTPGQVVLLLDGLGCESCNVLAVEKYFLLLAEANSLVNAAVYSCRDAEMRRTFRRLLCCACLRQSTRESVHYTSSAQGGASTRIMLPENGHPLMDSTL

With `COc1cccc(C(=O)N(CCCc2ccccc2)Cc2ccc(-c3ccccc3C(=O)O)cc2)c1`, the IC50 – broadly, the concentration that gives 50% inhibition – in data set [1] was found to be 1300 nM. With `COc1cc(C(=O)N(C/C=C/c2ccccc2)Cc2ccc(CC(=O)O)cc2)cc(OC)c1C`, the 50% inhibitory concentration (IC50) in [1] was over 1000 nM. With `COc1cc(OC)cc(C(=O)N(CCCc2ccccc2)Cc2ccc(-c3ccccc3CC(=O)O)cc2)c1`, the IC50 in data set [1] worked out at 210 nM. Same read-out and setting: with `O=C(O)c1ccccc1-c1ccc(CN(CCCc2ccccc2)C(=O)c2cccc(F)c2)cc1` the figure was 5500 nM; with `COc1ccccc1C(=O)N(CCCc1ccccc1)Cc1ccc(-c2ccccc2C(=O)O)cc1`, 3300 nM. For `COc1cc(C(=O)N(CCCc2ccc(F)cc2)Cc2ccc(CC(=O)O)cc2)cc(OC)c1C`, the concentration for half-maximal inhibition (IC50) in data set [1] was over 1000 nM. Turning to `COc1cc(C(=O)N(CCCOc2cccc(C(=O)O)c2)CCCc2ccccc2)cc(OC)c1C`, the IC50 in data set [1] stood at 680 nM. As to `COc1cc(C(=O)N(CCCCc2ccccc2)Cc2ccc(OCC(=O)O)cc2)cc(OC)c1C`, in data set [1], the IC50 was 6600 nM. As to `COc1cc(C(=O)N(CCCc2ccccc2)Cc2ccc(Oc3cccc(C)c3C(=O)O)cc2)cc(OC)c1C`, in data set [1], the IC50 turned out to be 100 nM. As to `COc1cc(C(=O)N(CCCc2cccc(F)c2)Cc2ccc(CC(=O)O)cc2)cc(OC)c1C`, the half-maximal inhibitory concentration (IC50) in data set [1] was found to be 190 nM. On to `COc1cc(C(=O)N(CCCc2ccccc2)Cc2ccc(OCC(=O)O)cc2)cc(OC)c1C`, for which the results for the IC50 in data set [1], in [2] and in [3] were 100 nM, 23000 nM and over 10000 nM, respectively. Also, the inhibition in vivo (usually how much of the control response was suppressed) at 10 mg/kg in data set [4] is 44%. Besides, the concentration in solution in data set [5] (solubility) came to 84 µM (≈ 40.1 µg/mL). Moreover, the Papp (as a rule, the rate of passage across a membrane or cell layer, normalised by area and donor concentration) in data set [6] turned out to be 3.2 ×10⁻⁶ cm/s. The results for the half-life in data set [7] and in data set [8] were 22 min and 24 min, respectively. `COc1cc(OC)cc(C(=O)N(CCCc2ccccc2)Cc2ccc(-c3ccccc3CCC(=O)O)cc2)c1`: the IC50 in data set [1] was 230 nM. For `COc1cc(C(=O)N(CCCc2ccccc2)Cc2ccc(C(=O)O)cc2)cc(OC)c1C`, the IC50 in data set [1] was over 1000 nM. As to `COc1cc(C(=O)N(CCCc2ccccc2F)Cc2ccc(CC(=O)O)cc2)cc(OC)c1C`, the concentration for half-maximal inhibition (IC50) in data set [1] is 220 nM. Regarding `Cc1cccc(C(=O)N(CCCc2ccccc2)Cc2ccc(-c3ccccc3C(=O)O)cc2)c1`, in data set [1], the half-maximal inhibitory concentration (IC50) was 1700 nM. On to `COc1cc(OC)cc(C(=O)N(CCCc2ccccc2)Cc2ccc(Oc3ccccc3C(=O)O)cc2)c1`, for which, in [1], the IC50 was 89 nM.

Consider `COc1ccc(C(=O)N(CCCc2ccccc2)Cc2ccc(-c3ccccc3C(=O)O)cc2)cc1OC`, for which, in [1], the IC50 is 3700 nM. Turning to `COc1cc(C(=O)N(CCCc2ccccc2)Cc2ccc(Oc3ccc(Cl)cc3C(=O)O)cc2)cc(OC)c1C`, the values for the half-maximal inhibitory concentration (IC50) in data set [1], in data set [2] and in data set [3] were 3.5 nM, 790 nM and over 10000 nM, respectively. In data set [4], this compound returned an inhibition in vivo at 10 mg/kg of 53%. The solubility (usually how much of the substance goes into solution per volume) in data set [5] turned out to be 69 µM (≈ 39.6 µg/mL). Moreover, the half-life in data set [7] and in data set [8] was under 15 min in each case.

As to `COc1cc(C(=O)N(CCCc2ccccc2)Cc2ccc(Oc3c(C)cccc3C(=O)O)cc2)cc(OC)c1C`, the half-inhibitory concentration (IC50) in data set [1] is 140 nM. Turning to `COc1cc(C(=O)N(CCCc2ccccc2)Cc2ccc(-c3ccccc3C(=O)O)cc2)cc(OC)c1OC`, the half-maximal inhibitory concentration (IC50) in data set [1] came to 390 nM.

Consider `CCOc1ccccc1OCCN[C@H](C)Cc1ccc(OC)c(S(N)(=O)=O)c1` [TAMSULOSIN], for which the result in data set [9] was Active. In [10], the Activity result is reported as “Toxic”. On to `COc1cc(C(=O)N(CCCc2ccccc2)Cc2ccc(Oc3cc(C)ccc3C(=O)O)cc2)cc(OC)c1C`, for which the concentration for half-maximal inhibition (IC50) in data set [1] worked out at 15 nM. Consider `COc1cc(C(=O)N(CCCc2ccccc2)Cc2ccc(Oc3ccc(C)cc3C(=O)O)cc2)cc(OC)c1C`, for which, in data set [1], the IC50 was determined as 42 nM. As to `COc1cc(C(=O)N(CCCc2ccccc2)Cc2ccc(Oc3ccccc3C(=O)O)cc2)cc(OC)c1C`, the half-inhibitory concentration (IC50) in data set [1] was found to be 71 nM. On to `COc1cc(C(=O)N(CCCc2ccccc2)Cc2ccc(Oc3ccccc3C(=O)O)cc2)cc(OC)c1OC`, for which, in data set [1], the half-inhibitory concentration (IC50) is 130 nM. `COc1cc(C(=O)N(CCCc2ccccc2)Cc2ccc(CC(=O)O)cc2)cc(OC)c1C`: the results for the IC50 in data set [1], in [2] and in data set [3] were 160 nM, 8600 nM and over 10000 nM, respectively. The compound further registered an inhibition in vivo at 3 mg/kg in data set [11] of 62%. In [4], 10 mg/kg produced 88% inhibition in vivo. The compound further gave a solubility in data set [5] of 73 µM (≈ 33.7 µg/mL). In [6], the Papp turned out to be 15.9 ×10⁻⁶ cm/s. Moreover, the results for the half-life in [7], in data set [8] and in [18] were 28 min, 29 min and 18 min, respectively. In addition, the inhibition (as a rule, the change of the read-out against control, counted positive when it falls) in data set [12] was “Dose-dependent effect”. The ED50 in data set [12] (read-out: ID50 (the source's name)) was 11.6 mg/kg. The inhibition entry in [13], in data set [14] and in [15] was “Active” in each case. For the same compound, in [16], the Activity result is on record as “Non-Toxic”. For the same compound, in data set [9], the result was Active. Also, the clearance (usually the volume of plasma or blood freed of the substance per unit of time) in data set [17] amounted to 15.9 mL/min/kg.

`COc1cc(OC)cc(C(=O)N(CCCc2ccccc2)Cc2ccc(Oc3ccc(C(=O)O)cc3)cc2)c1`: the inhibition in data set [19] stood at 44%. Take `Cc1cc(C)cc(C(=O)N(CCCc2ccccc2)Cc2ccc(-c3ccccc3C(=O)O)cc2)c1`: in data set [1], the IC50 stood at 260 nM. As for `COc1ccc(C(=O)N(CCCc2ccccc2)Cc2ccc(-c3ccccc3C(=O)O)cc2)cc1`, the IC50 in [1] was 4400 nM.

For `COc1cc(OC)cc(C(=O)N(CCCc2ccccc2)Cc2ccc(Oc3cccc(C(=O)O)c3)cc2)c1`, the IC50 in data set [1] is 140 nM.

Consider `COc1cc(C(=O)N(CCCc2ccccc2)Cc2ccc(Oc3cc(Cl)ccc3C(=O)O)cc2)cc(OC)c1C`, for which the IC50 in data set [1] was determined as 5.9 nM. Regarding `O=C(O)c1ccccc1-c1ccc(CN(CCCc2ccccc2)C(=O)c2ccccc2)cc1`, the concentration for half-maximal inhibition (IC50) in [1] amounted to 12100 nM. For the compound `COc1cc(OC)cc(C(=O)N(CCCc2ccccc2)Cc2ccc(-c3ccccc3C(=O)O)cc2)c1`, the half-inhibitory concentration (IC50) in data set [1] came out at 260 nM. The same measure, in the same setting: for `COc1cc(C(=O)N(CCc2ccccc2)Cc2ccc(OCC(=O)O)cc2)cc(OC)c1C` the value was over 10000 nM.

Source of the values: ChEMBL document CHEMBL3856289, “Discovery of ONO-7300243 from a Novel Class of Lysophosphatidic Acid Receptor 1 Antagonists: From Hit to Lead” (ACS Med Chem Lett, 2016).
